≈ marks a conversion by molar mass, not a printed value.
Experiments:
Mus musculus [1] = assay: Antiinflammatory activity against carrageenan-induced hind paw oedema in mouse assessed as inhibition of swelling thickness at 200 mg/kg, po after 180 mins; type: functional; settings: 3 h
Outline: (§1)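 Fasted mice (n = 5–6) were dosed orally with the sample in 0.5% CMC/water. One hour later, carrageenan (0.5 mg/25 µl in 154 mM saline) was injected subplantar into the right hind paw. The right-minus-left footpad thickness difference was measured with dial gauge callipers every 90 min over 6 h. Inhibition % is calculated versus vehicle control; mean ± SEM, Student's t test.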

Candida parapsilosis = assay: Antifungal activity against Candida parapsilosis ATCC 22019 after 48 hrs by broth microdilution test; type: functional; settings: Lodderomyces parapsilosis, ATCC 22019, 48 h
Outline: (§2)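 Yeasts tested by NCCLS M27-A broth microdilution in RPMI 1640 (with L-glutamine, without sodium bicarbonate) with an inoculum of 0.5–2.5 × 10^3 cfu/mL. Compounds were prepared from DMSO solution diluted in water as twofold dilutions from 512 to 0.5 µg/mL. Plates were incubated at 35 °C for 48 h. MIC is the lowest concentration giving no visible growth.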

Mus musculus [2] = assay: Antiinflammatory activity against carrageenan-induced hind paw oedema in mouse assessed as swelling thickness at 100 mg/kg, po after 270 mins; type: functional; outline: as §1
Mus musculus [3] = assay: Antiinflammatory activity against carrageenan-induced hind paw oedema in mouse assessed as inhibition of swelling thickness at 200 mg/kg, po after 360 mins; type: functional; settings: 6 h; outline: as §1
Mus musculus [4] = assay: Antiinflammatory activity against carrageenan-induced hind paw oedema in mouse assessed as inhibition of swelling thickness at 100 mg/kg, po after 90 mins; type: functional; settings: 1.5 h; outline: as §1
Staphylococcus aureus = assay: Antibacterial activity against Staphylococcus aureus ATCC 29213 after 24 hrs by broth microdilution test; type: functional; settings: ATCC 29213, 24 h
Outline: (§3)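 NCCLS broth microdilution in Mueller-Hinton broth with an inoculum of 5 × 10^5 cfu/mL. Compounds were dissolved in DMSO, diluted in sterile water, and tested as twofold dilutions from 512 to 0.5 µg/mL. Plates were incubated at 35 °C for 24 h. MIC is the lowest concentration preventing visible growth.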

Enterococcus faecalis = assay: Antibacterial activity against Enterococcus faecalis ATCC 29212 after 24 hrs by broth microdilution test; type: functional; settings: ATCC 29212, 24 h; outline: as §3
Mus musculus [5] = assay: Antiinflammatory activity against carrageenan-induced hind paw oedema in mouse assessed as swelling thickness at 50 mg/kg, po after 180 mins; type: functional; outline: as §1
Mus musculus [6] = assay: Analgesic activity in mouse assessed as inhibition of acetic acid induced-abdominal writhing at 100 mg/kg, ip by Koster test; type: functional; settings: Abdomen, route intraperitoneal
Mus musculus [7] = assay: Antiinflammatory activity against carrageenan-induced hind paw oedema in mouse assessed as swelling thickness at 50 mg/kg, po after 270 mins; type: functional; outline: as §1
Pichia kudriavzevii = assay: Antifungal activity against Candida krusei ATCC 6258 after 48 hrs by broth microdilution test; type: functional; settings: ATCC 6258, 48 h; outline: as §2
Escherichia coli = assay: Antibacterial activity against Escherichia coli ATCC 25922 after 24 hrs by broth microdilution test; type: functional; settings: ATCC 25922, 24 h; outline: as §3
Candida albicans = assay: Antifungal activity against Candida albicans ATCC 90028 after 48 hrs by broth microdilution test; type: functional; settings: ATCC 90028, 48 h; outline: as §2
Mus musculus [8] = assay: Analgesic activity in mouse assessed as inhibition of hind paw lick at 100 mg/kg, ip by hot plate test; type: functional; settings: route intraperitoneal
Mus musculus [9] = assay: Antiinflammatory activity against carrageenan-induced hind paw oedema in mouse assessed as swelling thickness at 50 mg/kg, po after 90 mins; type: functional; outline: as §1
Pseudomonas aeruginosa = assay: Antibacterial activity against Pseudomonas aeruginosa ATCC 27853 after 24 hrs by broth microdilution test; type: functional; settings: ATCC 27853, 24 h; outline: as §3
Mus musculus [10] = assay: Antiinflammatory activity against carrageenan-induced hind paw oedema in mouse assessed as inhibition of swelling thickness at 100 mg/kg, po after 180 mins; type: functional; settings: 3 h; outline: as §1
Mus musculus [11] = assay: Antiinflammatory activity against carrageenan-induced hind paw oedema in mouse assessed as swelling thickness at 100 mg/kg, po after 360 mins; type: functional; outline: as §1
Mus musculus [12] = assay: Antiinflammatory activity against carrageenan-induced hind paw oedema in mouse assessed as swelling thickness at 50 mg/kg, po after 360 mins; type: functional; outline: as §1
Mus musculus [13] = assay: Antiinflammatory activity against carrageenan-induced hind paw oedema in mouse assessed as inhibition of swelling thickness at 200 mg/kg, po after 90 mins; type: functional; settings: 1.5 h; outline: as §1
Mus musculus [14] = assay: Antiinflammatory activity against carrageenan-induced hind paw oedema in mouse assessed as inhibition of swelling thickness at 200 mg/kg, po after 270 mins; type: functional; settings: 4.5 h; outline: as §1
Mus musculus [15] = assay: Antiinflammatory activity against carrageenan-induced hind paw oedema in mouse assessed as inhibition of swelling thickness at 100 mg/kg, po after 360 mins; type: functional; settings: 6 h; outline: as §1
Mus musculus [16] = assay: Antiinflammatory activity against carrageenan-induced hind paw oedema in mouse assessed as swelling thickness at 200 mg/kg, po after 360 mins; type: functional; outline: as §1
Mus musculus [17] = assay: Toxicity in mouse assessed as ulceration effect at 200 mg/kg; type: functional, organism-based; parameters: dose 200 mg/kg
Outline: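 Mice given 200 mg/kg orally in the carrageenan oedema study were killed under deep ether anaesthesia 6 h after treatment. Stomachs were opened along the greater curvature and examined under a dissecting microscope for lesions or bleeding. Result is expressed as the ratio of ulcerated animals per group.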

Mus musculus [18] = assay: Antiinflammatory activity against carrageenan-induced hind paw oedema in mouse assessed as inhibition of swelling thickness at 100 mg/kg, po after 270 mins; type: functional; settings: 4.5 h; outline: as §1

Row | Structure (SMILES) | inhibition in vivo at 200 mg/kg (Mus musculus [1]) [%] | MIC (Candida parapsilosis) [µg/mL] | inhibition in vivo at 200 mg/kg (Mus musculus [3]) [%] | inhibition in vivo at 100 mg/kg (Mus musculus [4]) [%] | MIC (Staphylococcus aureus) [µg/mL] | MIC (Enterococcus faecalis) [µg/mL] | Activity (Mus musculus [5]) [%] | inhibition in vivo at 100 mg/kg (Mus musculus [6]) [%] | Activity (Mus musculus [7]) [%] | MIC (Pichia kudriavzevii) [µg/mL] | MIC (Escherichia coli) [µg/mL] | MIC (Candida albicans) [µg/mL] | inhibition in vivo at 100 mg/kg (Mus musculus [8]) [%] | Activity (Mus musculus [9]) [%] | MIC (Pseudomonas aeruginosa) [µg/mL] | inhibition in vivo at 100 mg/kg (Mus musculus [10]) [%] | Activity (Mus musculus [12]) [%] | inhibition in vivo at 200 mg/kg (Mus musculus [13]) [%] | inhibition in vivo at 200 mg/kg (Mus musculus [14]) [%] | inhibition in vivo at 100 mg/kg (Mus musculus [15]) [%] | other results
1 | CNc1nnc(Cn2c(=O)oc3ccc(C)cc32)s1 | 46.9 | 256 (≈ 926 µM) | 14.5 | 62.7 | 512 (≈ 1850 µM) | 512 (≈ 1850 µM) | 101.3 | 73.8 | 106.8 | 256 (≈ 926 µM) | 512 (≈ 1850 µM) | 256 (≈ 926 µM) | 54.3 | 66 | 512 (≈ 1850 µM) | 21.4 | 96 | 63.5 | 33.3 | – | Activity (Mus musculus [2]): 110.4%; Activity (Mus musculus [11]): 106.7%
2 | Cc1ccc2oc(=O)n(Cc3n[nH]c(=S)n3C)c2c1 | 38.6 | 256 (≈ 926 µM) | – | 79.8 | > 512 | > 512 | 85.1 | 49.6 | 120.7 | 512 (≈ 1850 µM) | 512 (≈ 1850 µM) | 512 (≈ 1850 µM) | 2.2 | 67.5 | 512 (≈ 1850 µM) | 11.8 | 97.8 | 42 | 15.8 | 27.4 | Activity (Mus musculus [16]): 79.1%; Activity (Mus musculus [17]): Not toxic; inhibition in vivo at 100 mg/kg (Mus musculus [18]): 14.8%
3 | Cc1ccc2oc(=O)n(Cc3n[nH]c(=S)n3-c3ccccc3)c2c1 | 47.7 | 128 (≈ 378 µM) | 5.5 | 79.8 | 256 (≈ 757 µM) | 256 (≈ 757 µM) | 115.5 | 49.6 | 157.3 | 128 (≈ 378 µM) | 256 (≈ 757 µM) | 128 (≈ 378 µM) | 13 | 122.8 | 256 (≈ 757 µM) | 63.3 | 147.2 | 53.2 | 16.7 | 27.4 | Activity (Mus musculus [17]): Not toxic; inhibition in vivo at 100 mg/kg (Mus musculus [18]): 31.8%
4 | CC1(C)S[C@@H]2[C@H](NC(=O)[C@H](N)c3ccccc3)C(=O)N2[C@H]1C(=O)O [AMPICILLIN] | – | – | – | – | 1 (≈ 2.86 µM) | – | – | – | – | – | – | – | – | – | – | – | – | – | – | – | –
5 | CNC(=S)NNC(=O)Cn1c(=O)oc2ccc(C)cc21 | – | 128 (≈ 435 µM) | 27.5 | 64.7 | 512 (≈ 1740 µM) | 256 (≈ 870 µM) | 125.2 | 61.7 | 187.2 | 128 (≈ 435 µM) | 256 (≈ 870 µM) | 128 (≈ 435 µM) | 23.9 | 118.2 | 128 (≈ 435 µM) | 33.8 | 188.9 | 58 | 35.2 | – | Activity (Mus musculus [11]): 85.8%; Activity (Mus musculus [17]): Not toxic
6 | Cc1ccc2oc(=O)n(CC(=O)N/N=C/c3ccc(Cl)cc3)c2c1 | 22.8 | 256 (≈ 745 µM) | 7.7 | 64.7 | > 512 | > 512 | 89 | 62.5 | 111.8 | 256 (≈ 745 µM) | > 512 | 128 (≈ 372 µM) | 50.7 | 72.5 | > 512 | 5.1 | 107 | 17.1 | 17.2 | 4.3 | inhibition in vivo at 100 mg/kg (Mus musculus [18]): 5.3%

— ChEMBL document CHEMBL1149634, “1-Acylthiosemicarbazides, 1,2,4-triazole-5(4H)-thiones, 1,3,4-thiadiazoles and hydrazones containing 5-methyl-2-benzoxazolinones: synthesis, analgesic-anti-inflammatory and antimicrobial activities” (2007)
